Assay results collected from several papers.
Compare with care: the assays were run in different laboratories.
Target: Serine/threonine-protein kinase SIK3 (SIK3, Homo sapiens, UniProt Q9Y2K2)

SMILES	read-out	technique	concentration	remaining binding [%]
C[C@H]1CCN(c2nccc(-c3cnn4ncccc34)n2)C1	binding	–	1 µM	66
COc1ncc2cc3ccccc3nc2c1C#N	cell-free assay	competition with immobilised ligand	5 µM	88
N[C@@H]1CCN(c2nccc(-c3cnn4ncccc34)n2)C1	binding	–	1 µM	100
c1cncc(-c2cccc(Nc3nccc(NC4CCCCC4)n3)c2)c1	binding	competition with immobilised ligand	10 µM	83
O=C(c1ccc(Nc2nccc(-c3cc4ccccc4s3)n2)cc1)N1CCC(N2CCCC2)CC1	binding	competition with immobilised ligand	1 µM	65
O=C(Nc1c[nH]nc1C(=O)NC1CCNCC1)c1cc(F)cc(F)c1	binding	competition with immobilised ligand	1 µM	66
COc1ccnn2ncc(-c3ccnc(N(C)C)n3)c12	binding	–	1 µM	78
CN(C)CC#Cc1ccc(OCCCc2sc(N3CCc4cccc(C(=O)Nc5nc6ccccc6s5)c4C3)nc2C(=O)O)c(F)c1	cell-free assay	competition with immobilised ligand	1 µM	77
F[C@@H]1CCN(c2nccc(-c3cnn4ncccc34)n2)C1	binding	–	1 µM	74
CCS(=O)(=O)c1cc2cc(C[C@](O)(CC(C)(C)c3ccc(F)cc3C(N)=O)C(F)(F)F)[nH]c2cn1	cell-free assay	competition with immobilised ligand	1 µM	85
O=C(c1ccc(Nc2ncc(Cl)c(-c3ccc(Cl)s3)n2)cc1)N1CCC(N2CCCC2)CC1	binding	competition with immobilised ligand	1 µM	84
FC(F)(F)Oc1cccc(-c2cnc3ccc(-c4ccncc4)nn23)c1	cell-free assay	competition with immobilised ligand	5 µM	66
CCC(=O)N[C@@H]1CC[C@H](C(=O)N(C)c2ccc(-c3nc4ccccc4o3)cc2)C1	cell-free assay	competition with immobilised ligand	1 µM	100
COc1cnc(Nc2cccc(S(N)(=O)=O)c2)nc1N1CCN(c2ccccc2)C(=O)C1	binding	competition with immobilised ligand	1 µM	90
NS(=O)(=O)c1cc(NC(=O)Cc2ccccc2)ccc1Oc1cccc(Cl)c1	cell-free assay	competition with immobilised ligand	1 µM	87
O=C(NCCCN1CCOCC1)c1ccc(Nc2nccc(-c3cc4ccccc4s3)n2)cc1	binding	competition with immobilised ligand	1 µM	95
CN(CCCC(F)(F)F)c1nccc(-c2cnn3ncccc23)n1	binding	–	1 µM	100
CN(C)C(=O)Cn1cc(-c2nc(C3(c4ccc(-c5cnc(N)nc5)cc4)CC3)no2)cn1	cell-free assay	competition with immobilised ligand	1 µM	100
c1cnn2ncc(-c3ccnc(N4CCC45COC5)n3)c2c1	binding	–	1 µM	70
O=C(O)[C@H]1[C@H](Cn2nnc3ccccc3c2=O)CC[C@@H]1C(=O)c1ccc(OCCC2CCOCC2)cc1	cell-free assay	competition with immobilised ligand	1 µM	61
